Measured values as given in ChEMBL document CHEMBL1123361, “Syntheses and beta-adrenergic agonist and antiaggregatory properties of N-substituted trimetoquinol analogues” (J Med Chem, 1986).

What was measured:
[1] = target: Beta-2 adrenergic receptor (Cavia porcellus) (UniProt Q8K4Z4)
Homo sapiens [2] = species: Homo sapiens; test: Compound was evaluated for the secretion of [14C]- Serotonin (Antisecretory activity); type: functional
Outline: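 [14C]serotonin release measured in the same U46619-challenged washed human platelet samples as aggregation: supernatant radioactivity after 10000g 30 s spin, scintillation counting, relative to total after lysis; net U46619-evoked release as % of total; IC50 from % inhibition of maximal release vs log concentration; mean ± SEM, ≥3 preparations.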

[3] = target: Beta-1 adrenergic receptor (Cavia porcellus) (UniProt B0FL73)
Sequence of Beta-1 adrenergic receptor (Cavia porcellus) (B0FL73 1-467): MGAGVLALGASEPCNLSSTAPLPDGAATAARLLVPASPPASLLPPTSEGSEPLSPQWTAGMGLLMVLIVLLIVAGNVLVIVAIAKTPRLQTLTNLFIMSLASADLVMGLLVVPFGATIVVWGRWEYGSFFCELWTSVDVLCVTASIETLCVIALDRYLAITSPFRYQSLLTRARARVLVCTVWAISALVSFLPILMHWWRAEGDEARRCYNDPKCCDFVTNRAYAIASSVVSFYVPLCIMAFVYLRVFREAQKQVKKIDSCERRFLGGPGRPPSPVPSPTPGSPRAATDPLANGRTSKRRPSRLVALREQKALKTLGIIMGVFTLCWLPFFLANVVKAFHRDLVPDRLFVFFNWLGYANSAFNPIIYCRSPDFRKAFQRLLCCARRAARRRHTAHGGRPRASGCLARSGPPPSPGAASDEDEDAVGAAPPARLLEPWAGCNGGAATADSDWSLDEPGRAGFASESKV

Homo sapiens [4] = species: Homo sapiens; test: Compound was evaluated for the inhibition of U-46,619-induced human platelet aggregation (Antiaggregatory activity); type: functional
Outline: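 Washed human platelets (ACD blood from aspirin-free donors, apyrase-washed, resuspended in calcium-containing modified Tyrode's pH 7.4, 3×10^8/mL) preincubated with vehicle or drug 3 min at 37 °C, then challenged with the minimum U46619 dose (0.8-2.0 μM) giving maximal irreversible aggregation; turbidometric readout ≥2 min; IC50 from % inhibition vs log concentration plots; mean ± SEM, 3-4 donors.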

Sequence of Beta-2 adrenergic receptor (Cavia porcellus) (Q8K4Z4 whole entry, looked up): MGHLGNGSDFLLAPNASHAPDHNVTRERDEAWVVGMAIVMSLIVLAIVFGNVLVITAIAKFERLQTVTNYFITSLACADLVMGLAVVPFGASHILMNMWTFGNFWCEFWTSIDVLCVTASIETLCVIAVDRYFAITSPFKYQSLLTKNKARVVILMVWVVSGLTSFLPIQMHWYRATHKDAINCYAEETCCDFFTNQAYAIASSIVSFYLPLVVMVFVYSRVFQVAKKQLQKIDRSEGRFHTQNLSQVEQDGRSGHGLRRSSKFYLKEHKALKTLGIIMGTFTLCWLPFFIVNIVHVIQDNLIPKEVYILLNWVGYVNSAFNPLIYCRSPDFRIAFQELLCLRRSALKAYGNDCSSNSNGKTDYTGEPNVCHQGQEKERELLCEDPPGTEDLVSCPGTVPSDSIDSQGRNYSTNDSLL

Row | SMILES | pD2 [1] | IC50 (Homo sapiens [2]) | pD2 [3] | IC50 (Homo sapiens [4])
1 | COc1cc(CC2c3cc4c(cc3CCN2CCCl)OS(=O)O4)cc(OC)c1OC (stereo not drawn) | 5.58 | 166 µM | 5.24 | 64.2 µM
2 | COc1cc(CC2c3cc(O)c(O)cc3CCN2C)cc(OC)c1OC (stereo not drawn) | 6.05 | – | 5.89 | –
3 | COc1cc(C[C@H]2NCCc3cc(O)c(O)cc32)cc(OC)c1OC | 5.63 | 0.55 µM | 5.58 | 0.71 µM
4 | COc1cc(CC2NCCc3cc(O)c(O)cc32)cc(OC)c1OC (stereo not drawn) | 6.96 | – | 7.1 | –
5 | COc1cc(C[C@@H]2NCCc3cc(O)c(O)cc32)cc(OC)c1OC | 7.23 | 24.5 µM | 7.26 | 19.3 µM
6 | COc1cc(CC2c3cc(O)c(O)cc3CCN2CCCl)cc(OC)c1OC (stereo not drawn) | 5.34 | 162 µM | 4.88 | 86.6 µM
7 | COc1cc(CC2c3cc(O)c(O)cc3CCN2Cc2ccccc2)cc(OC)c1OC (stereo not drawn) | 5.34 | 96.5 µM | 4.34 | 21.2 µM
8 | COc1cc(CC2c3cc(O)c(O)cc3CCN2CCO)cc(OC)c1OC (stereo not drawn) | 5.73 | 116 µM | 5.35 | 71.6 µM
